Screens as filed in PubChem.
RGS4 act – RGS4 potentiation or activation; HEK293 M3R/inducible RGS4, carbachol calcium flux Fluo4; active compounds read low; B-score at 10 µM; 310,000 compounds, 0.92% hits; AID 463111;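 active means B-score of the integrated calcium signal more than 4 SD below the library mean, with starting fluorescence not abnormally high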;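 further: negative B-score means reduced calcium response which marks RGS4 activation or potentiation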
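test system = HEK293 cells with stable M3R and inducible RGS4 | schedule = recording 10 s baseline at 1 Hz, 100 s post-agonist | technique = Fluo4-AM (2 µM) calcium-flux fluorescence, kinetic read | measure = Agonist-evoked peak-minus-minimum fluorescence over baseline, integrated ratio, B score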
MrgX1 agonist – human MrgX1 receptor agonism, primary screen | Q96LB2 | MrgX1-HEK293 cells, Fluo-4 calcium fluorescence, agonist mode; active compounds read high | B-score at 10 µM | 310,000 compounds, 0.44% hits;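 active means calcium response B-score plate-corrected fluorescence ratio at least 3 library SD, with starting fluorescence B-score inside 5 SD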
Target sequence (Q96LB2 whole entry, looked up): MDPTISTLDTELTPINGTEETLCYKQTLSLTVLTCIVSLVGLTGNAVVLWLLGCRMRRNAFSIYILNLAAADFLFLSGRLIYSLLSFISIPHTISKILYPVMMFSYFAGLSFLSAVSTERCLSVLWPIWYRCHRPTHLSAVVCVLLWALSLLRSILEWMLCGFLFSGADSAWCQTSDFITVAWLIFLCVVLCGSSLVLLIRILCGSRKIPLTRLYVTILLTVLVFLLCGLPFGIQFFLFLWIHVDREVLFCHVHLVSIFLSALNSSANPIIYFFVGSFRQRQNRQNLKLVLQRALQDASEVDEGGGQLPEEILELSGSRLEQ
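Material: MrgX1-expressing HEK293 cells / Dosing: compound as first of three additions / Incubation: overnight seeding, then 1 h dark dye loading / Signal: Fluo-4 NW calcium fluorescence / Evaluation: B-scored fluorescence response ratio / Benchmarks: positive and negative control wells on each plate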
MrgX1 PAM – human MrgX1 positive allosteric modulation, primary screen; 310,000 compounds, 0.63% hits; MrgX1-HEK293, Fluo-4 calcium flux, FDSS; active compounds read high; B-score at 10 µM; Q96LB2;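 active means plate-corrected calcium response at least 3 library SD above typical, normal starting fluorescence, not activating the receptor alone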;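 further: compound read alongside a low EC10 to EC30 dose of BAM8-22 agonist; peak minus trough fluorescence over baseline measured at the second addition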
MrgX1 antag – human MrgX1 receptor antagonism, primary screen; 310,000 compounds, 1.3% hits; B-score at 10 µM; Q96LB2; MRGX1-HEK293 calcium flux, Fluo-4, BAM8-22 antagonism; active compounds read low;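 active means calcium-response B-score plate-corrected more than 3 library SD below zero, starting fluorescence within 5 deviations, no agonist response on first addition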;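 further: peak minus trough fluorescence over baseline after final BAM8-22 challenge near maximal dose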
RGS4 block – inhibitors of human RGS4; HEK293 M3R/RGS4 inducible, Fluo-4 calcium flux; active compounds read high; triggered by carbachol at its EC20; B-score at 10 µM; AID 463165; 310,000 compounds, 0.45% hits; P49798;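 active means B-score, a plate-corrected calcium signal, over three deviations above library mean, with baseline fluorescence within five deviations of library mean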;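 further: RGS4 expression induced by doxycycline in cells with stable M3 receptor; B-score is computed from the integrated fluorescence ratio over baseline after carbachol; higher B-score means a larger calcium signal and so more RGS4 inhibition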
Target sequence (P49798 whole entry, looked up): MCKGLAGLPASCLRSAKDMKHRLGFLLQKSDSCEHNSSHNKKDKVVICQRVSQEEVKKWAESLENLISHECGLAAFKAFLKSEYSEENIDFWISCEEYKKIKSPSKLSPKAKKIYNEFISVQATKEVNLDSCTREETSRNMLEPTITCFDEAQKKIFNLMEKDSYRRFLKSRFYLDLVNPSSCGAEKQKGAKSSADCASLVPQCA
Numbers stand for hits. Hits are enriched below; roughly 3.5% of the tested compounds scored in any of these assays.

How did Cc1ccc(CNC(=O)c2oc3ccc(S(=O)(=O)N4CCC5(CC4)OCCO5)cc3c2C)cc1 do in these assays?
RGS4 act: -8.4; MrgX1 agonist: inactive; MrgX1 PAM: inactive; MrgX1 antag: inactive; RGS4 block: inactive

What do the screens show for `Cc1ccc(-c2nc3ccccc3[nH]2)cc1NC(=S)NC(=O)c1ccccc1Br`?
RGS4 act: -7.09; MrgX1 agonist: inactive; MrgX1 PAM: inactive; MrgX1 antag: inactive; RGS4 block: inactive

How did O=C(NC1CCCCC1)c1cc(S(=O)(=O)N2CCOCC2)ccc1Cl do in these assays?
RGS4 act: inactive; MrgX1 agonist: inactive; MrgX1 PAM: inactive; MrgX1 antag: inactive; RGS4 block: inactive

What do the screens show for `CC(=O)N1CCN(Cc2nc(C(c3ccccc3)c3ccccc3)no2)CC1`?
RGS4 act: -7.5; MrgX1 agonist: inactive; MrgX1 PAM: inactive; MrgX1 antag: inactive; RGS4 block: inactive

Results for CCn1nc(C)c(/C=N/NC(=O)c2ccoc2C)c1C ?
RGS4 act: inactive; MrgX1 agonist: inactive; MrgX1 PAM: inactive; MrgX1 antag: -5.58; RGS4 block: inactive

What do the screens show for `N=c1oc2cc(O)ccc2cc1C(=O)Nc1ccc(Br)cc1`?
RGS4 act: inactive; MrgX1 agonist: inactive; MrgX1 PAM: inactive; MrgX1 antag: -7.01; RGS4 block: inactive

What do the screens show for `Cn1ncc(Cl)c1C(=O)N1CCN(c2ccc(F)cc2)CC1`?
RGS4 act: inactive; MrgX1 agonist: inactive; MrgX1 PAM: inactive; MrgX1 antag: inactive; RGS4 block: inactive

How did CCn1c(-c2ccccc2Cl)nn(CC(=O)NCCc2ccccc2)c1=S do in these assays?
RGS4 act: inactive; MrgX1 agonist: inactive; MrgX1 PAM: 12; MrgX1 antag: inactive; RGS4 block: inactive

Results for CCCCOc1ccc(C(=O)N2CCC(C)CC2)cc1 ?
RGS4 act: inactive; MrgX1 agonist: inactive; MrgX1 PAM: inactive; MrgX1 antag: inactive; RGS4 block: inactive

What do the screens show for `Cn1c2ccccc2c2cc(/C=N/NC(=O)c3ccc(O)cc3O)ccc21`?
RGS4 act: inactive; MrgX1 agonist: inactive; MrgX1 PAM: inactive; MrgX1 antag: inactive; RGS4 block: inactive

Results for Cc1cccc(C)c1-n1cccc1/C=C1/C(=N)N2C(=NC1=O)SN=C2S(C)(=O)=O ?
RGS4 act: -7.86; MrgX1 agonist: inactive; MrgX1 PAM: inactive; MrgX1 antag: inactive; RGS4 block: inactive

How did COc1ccc(/C=N/NC(=O)c2cc3c(ccc4ccccc43)o2)c(OC)c1 do in these assays?
RGS4 act: -8; RGS4 block: inactive

How did COc1cccc(/C=N/Nc2nc(Nc3ccc([N+](=O)[O-])cc3)nc(N3CCCC3)n2)c1O do in these assays?
RGS4 act: -9.2; MrgX1 agonist: inactive; MrgX1 PAM: inactive; MrgX1 antag: inactive; RGS4 block: inactive

What do the screens show for `CCOc1cc(/C=C2/C(=O)ON=C2C)ccc1O`?
RGS4 act: inactive; MrgX1 agonist: 33; MrgX1 PAM: inactive; MrgX1 antag: inactive; RGS4 block: inactive

What do the screens show for `CCOC(=O)c1cnc2sc3c(n2c1=O)CCCC3`?
MrgX1 agonist: inactive; MrgX1 PAM: inactive; MrgX1 antag: -5.18

Results for O=C(COc1ccc([N+](=O)[O-])cc1Cl)NCCc1ccccc1 ?
RGS4 act: inactive; MrgX1 agonist: inactive; MrgX1 PAM: 9; MrgX1 antag: inactive; RGS4 block: inactive

Results for Cc1ccc(Sc2nnc(-c3ccccc3)cc2C#N)cc1 ?
RGS4 act: inactive; MrgX1 agonist: inactive; MrgX1 PAM: inactive; MrgX1 antag: inactive; RGS4 block: inactive

How did CCCc1cc(=O)n2[nH]c(NCc3ccccc3Cl)nc2n1 do in these assays?
RGS4 act: inactive; MrgX1 agonist: inactive; MrgX1 PAM: inactive; MrgX1 antag: inactive; RGS4 block: inactive

What do the screens show for `CSc1ccccc1NC(=O)CSc1nnc(COc2ccccc2)o1`?
RGS4 act: inactive; MrgX1 agonist: inactive; MrgX1 PAM: inactive; MrgX1 antag: inactive; RGS4 block: inactive

How did Cc1c(NC(=O)C2(c3ccccc3)CCOCC2)c(=O)n(-c2ccccc2)n1C do in these assays?
RGS4 act: inactive; MrgX1 agonist: inactive; MrgX1 PAM: 6.7; MrgX1 antag: inactive; RGS4 block: inactive

How did COc1c(Br)cc(/C=N/n2c(-c3ccccc3)n[nH]c2=S)c(O)c1Br do in these assays?
RGS4 act: inactive; MrgX1 agonist: inactive; MrgX1 PAM: inactive; MrgX1 antag: inactive; RGS4 block: inactive

What do the screens show for `Cc1[nH]n(-c2ccccc2)c(=O)c1C(c1ccc(O)c([N+](=O)[O-])c1)c1c(C)[nH]n(-c2ccccc2)c1=O`?
RGS4 act: inactive; MrgX1 agonist: inactive; MrgX1 PAM: inactive; MrgX1 antag: inactive; RGS4 block: 5.06

How did CCOc1nc(-c2ccccc2)ncc1Oc1ccccc1 do in these assays?
RGS4 act: inactive; MrgX1 agonist: inactive; MrgX1 PAM: inactive; MrgX1 antag: inactive; RGS4 block: inactive

How did Cc1ccccc1-n1ncc2c1CC(C)(C)CC2NC(=O)c1cn[nH]c1C (stereo unspecified) do in these assays?
RGS4 act: inactive; MrgX1 agonist: inactive; MrgX1 PAM: inactive; MrgX1 antag: inactive; RGS4 block: inactive

What do the screens show for `CC(=O)Nc1ccc(C(=S)NCC2(N(C)C)CCCCC2)cc1`?
RGS4 act: inactive; MrgX1 agonist: inactive; MrgX1 PAM: inactive; MrgX1 antag: inactive; RGS4 block: inactive

Results for O=C(Nc1ccc(OC(F)(F)F)cc1)Nc1cccnc1 ?
RGS4 act: inactive; MrgX1 agonist: inactive; MrgX1 PAM: inactive; MrgX1 antag: inactive; RGS4 block: inactive

What do the screens show for `N#C/C(=C\c1ccccc1[N+](=O)[O-])C(=O)NC1CCCCC1`?
RGS4 act: inactive; MrgX1 agonist: 35; MrgX1 PAM: inactive; MrgX1 antag: inactive; RGS4 block: inactive

What do the screens show for `CCc1ccc(NS(=O)(=O)c2ccc(C)c(C(=O)N3CCOCC3)c2)cc1`?
RGS4 act: inactive; MrgX1 agonist: inactive; MrgX1 PAM: inactive; MrgX1 antag: inactive; RGS4 block: inactive

What do the screens show for `Cc1cc(NS(=O)(=O)c2ccc(Nc3nc(-c4sc(N)nc4C)cs3)cc2)no1`?
RGS4 act: inactive; MrgX1 agonist: inactive; MrgX1 PAM: inactive; MrgX1 antag: inactive; RGS4 block: inactive

What do the screens show for `CCOc1ccc(CCNC(=O)c2ccc(CS(=O)Cc3cccc(Cl)c3)o2)cc1` (stereo unspecified)?
RGS4 act: -9.4; MrgX1 agonist: inactive; MrgX1 PAM: inactive; MrgX1 antag: inactive; RGS4 block: inactive

What do the screens show for `Cc1ccc2nc(SCC(=O)Nc3cc(C)on3)[nH]c2c1`?
RGS4 act: inactive; MrgX1 agonist: inactive; MrgX1 PAM: inactive; MrgX1 antag: inactive; RGS4 block: inactive
